This is an account of results in ChEMBL document CHEMBL1138544, “Solution-phase parallel synthesis and evaluation of anticonvulsant activity of N-substituted-3,4-dihydroisoquinoline-2(1H)-carboxamides” (2009).

Test [1] relates to Mus musculus. The test is described as follows: Anticonvulsant activity against audiogenic clonus seizures in ip dosed DBA/2 mouse epilepsy model administered 30 mins before auditory simulation. In kind it is functional. As to conditions: DBA/2, ip. In outline: (§1)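 DBA/2 mice (sound-seizure susceptible), 8e12 g, 22e25 days old, either sex, groups of 10. Vehicle or each dose given 30 min before auditory stimulation. Latency to and incidence of each seizure phase scored. ED50 for each phase taken from dose-response curves fitted by the Litchfield and Wilcoxon method.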

The subject of test [2] is Mus musculus. Description: Anticonvulsant activity against audiogenic tonus seizures in ip dosed DBA/2 mouse epilepsy model administered 30 mins before auditory simulation. Format: functional. Conditions: DBA/2, ip. In outline: as §1

Broadly, the ED50 is the dose at which the effect has come halfway, by size or by number of responders. Read a high ED50 as a need for a large dose. Regarding `COc1cc2c(cc1OC)C(c1ccc(Br)cc1)N(C(=O)NC(C)(C)C)CC2` (centres undefined), the ED50 in test [1] is above 35 mg/kg; in test [2] it was 16.9 mg/kg.

As to `CCNC(=O)N1CCc2cc(OC)c(OC)cc2C1c1ccc(Cl)cc1` (centres undefined), the figures for the median effective dose (ED50) in test [1] and in test [2] were 30.4 mg/kg and 14.2 mg/kg, respectively.

For `COc1cc2c(cc1OC)C(c1ccc(F)cc1)N(C(=O)NC(C)(C)C)CC2` (centres undefined), the ED50 in test [1] was above 35 mg/kg; in test [2] it was 18.7 mg/kg.

For the compound `CCNC(=O)N1CCc2cc(OC)c(OC)cc2C1c1ccccc1` (centres undefined), the ED50 in test [1] was 32.5 mg/kg; in test [2], 11.9 mg/kg.

Regarding `COc1cc2c(cc1OC)C(c1ccc(Cl)cc1)N(C(=O)NC(C)C)CC2` (centres undefined), the median effective dose (ED50) was above 35 mg/kg in test [1] and 26.1 mg/kg in test [2].

`CCCNC(=O)N1CCc2cc(OC)c(OC)cc2C1c1ccc(Br)cc1` (centres undefined): the ED50 in test [1] was above 35 mg/kg; in test [2], 31.2 mg/kg.

Regarding `COc1cc2c(cc1OC)C(c1ccc(Cl)cc1)N(C(=O)NC(C)(C)C)CC2` (centres undefined), the figures for the ED50 in test [1] and in test [2] were 30.6 mg/kg and 13.8 mg/kg, respectively.

With `CCCNC(=O)N1CCc2cc(OC)c(OC)cc2C1c1ccccc1` (centres undefined), the ED50 in test [1] was above 35 mg/kg; in test [2], 18.1 mg/kg.

Consider `CCCCNC(=O)N1CCc2cc(OC)c(OC)cc2C1c1ccc(F)cc1` (centres undefined), for which the 50% effective dose (ED50) in test [1] is above 35 mg/kg; in test [2] it was 13.7 mg/kg.

Take `COc1cc2c(cc1OC)C(c1ccccc1)N(C(=O)NC1CCCC1)CC2` (centres undefined): the ED50 was above 35 mg/kg in test [1] and 15.1 mg/kg in test [2].

As to `COc1cc2c(cc1OC)C(c1ccc(Cl)cc1)N(C(=O)NC1CCCCC1)CC2` (centres undefined), the median effective dose (ED50) was above 35 mg/kg in test [1] and 14.2 mg/kg in test [2].

On to `CCCCNC(=O)N1CCc2cc(OC)c(OC)cc2C1c1ccccc1` (centres undefined), for which the median effective dose (ED50) is 31.7 mg/kg in test [1] and 11 mg/kg in test [2].

Take `COc1cc2c(cc1OC)C(c1ccc(Cl)cc1)N(C(C)=O)CC2` (centres undefined): the ED50 in test [1] was 2.25 mg/kg; in test [2] it was 1.22 mg/kg.

Consider `COc1cc2c(cc1OC)C(c1ccc(Br)cc1)N(C(=O)NC1CCCC1)CC2` (centres undefined), for which the ED50 in test [1] is above 35 mg/kg; in test [2], 14.7 mg/kg.

For `COc1cc2c(cc1OC)C(c1ccc(F)cc1)N(C(=O)NC1CCCC1)CC2` (centres undefined), the values for the ED50 in test [1] and in test [2] were 27.7 mg/kg and 7.24 mg/kg, respectively.

Turning to `CCCNC(=O)N1CCc2cc(OC)c(OC)cc2C1c1ccc(Cl)cc1` (centres undefined), the figures for the 50% effective dose (ED50) in test [1] and in test [2] were above 35 mg/kg and 23.4 mg/kg, respectively.

On to `COc1cc2c(cc1OC)C(c1ccc(F)cc1)N(C(=O)NC(C)C)CC2` (centres undefined), for which the ED50 in test [1] was above 35 mg/kg; in test [2] it was 17.3 mg/kg.

As for `NCC1(CC(=O)O)CCCCC1` [GABAPENTIN], the ED50 in test [1] was above 35 mg/kg; in test [2] it was 21.5 mg/kg.

Consider `CCCCNC(=O)N1CCc2cc(OC)c(OC)cc2C1c1ccc(Br)cc1` (centres undefined), for which the median effective dose (ED50) in test [1] was above 35 mg/kg; in test [2], 15.5 mg/kg.

On to `CCCCNC(=O)N1CCc2cc(OC)c(OC)cc2C1c1ccc(Cl)cc1` (centres undefined), for which the 50% effective dose (ED50) in test [1] was above 35 mg/kg; in test [2] it was 16.5 mg/kg.

On to `COc1cc2c(cc1OC)C(c1ccc(F)cc1)N(C(=O)NC1CCCCC1)CC2` (centres undefined), for which the 50% effective dose (ED50) in test [1] and in test [2] was above 35 mg/kg throughout.

On to `CCNC(=O)N1CCc2cc(OC)c(OC)cc2C1c1ccc(F)cc1` (centres undefined), for which the ED50 in test [1] and in test [2] was above 35 mg/kg in each case.

With `COc1cc2c(cc1OC)C(c1ccc(Br)cc1)N(C(=O)CN1CCCCC1)CC2` (centres undefined), the ED50 in test [1] is 5.99 mg/kg; in test [2] it was 3.86 mg/kg.

In the case of `CCCC(CCC)C(=O)O` [VALPROIC ACID], the ED50 in test [1] was 20.3 mg/kg; in test [2], 9.9 mg/kg.

Take `COc1cc2c(cc1OC)C(c1ccc(Cl)cc1)N(C(=O)NC1CCCC1)CC2` (centres undefined): the ED50 is above 35 mg/kg in test [1] and 12.1 mg/kg in test [2].

Take `COc1cc2c(cc1OC)C(c1ccc(Br)cc1)N(C(=O)NC1CCCCC1)CC2` (centres undefined): the ED50 in test [1] is above 35 mg/kg; in test [2] it was 19.3 mg/kg.

Regarding `COc1cc2c(cc1OC)C(c1ccccc1)N(C(=O)NC(C)(C)C)CC2` (centres undefined), the ED50 in test [1] is 27.5 mg/kg; in test [2], 13.9 mg/kg.

Take `COc1cc2c(cc1OC)C(c1ccccc1)N(C(=O)NC1CCCCC1)CC2` (centres undefined): the ED50 in test [1] is 26.9 mg/kg; in test [2], 9.38 mg/kg.

For `CCNC(=O)N1CCc2cc(OC)c(OC)cc2C1c1ccc(Br)cc1` (centres undefined), the ED50 in test [1] and in test [2] was above 35 mg/kg throughout.

Take `COc1cc2c(cc1OC)C(c1ccccc1)N(C(=O)NC(C)C)CC2` (centres undefined): the ED50 in test [1] and in test [2] was above 35 mg/kg each time.

On to `COc1cc2c(cc1OC)C(c1ccc(Br)cc1)N(C(=O)NC(C)C)CC2` (centres undefined), for which the ED50 in test [1] was above 35 mg/kg; in test [2] it was 23.6 mg/kg.

Turning to `CCCNC(=O)N1CCc2cc(OC)c(OC)cc2C1c1ccc(F)cc1` (centres undefined), the ED50 in test [1] was above 35 mg/kg; in test [2] it was 26.9 mg/kg.
